Test results from ChEMBL document CHEMBL1147057, “Virstatin inhibits dimerization of the transcriptional activator ToxT” (Proc Natl Acad Sci U S A, 2007).
Activity calls are given as the source filed them. No cut-off for these calls is given here.

What was measured:
[1] = target: T1, TCP pilus virulence regulatory protein (Vibrio cholerae serotype O1 (strain ATCC 39541 / Classical Ogawa 395 /O395)) (UniProt A5F384); assay: Inhibition of Vibrio cholerae wild type ToxT-mediated transcription of ctx promoter at 50 uM
T1 sequence (whole entry): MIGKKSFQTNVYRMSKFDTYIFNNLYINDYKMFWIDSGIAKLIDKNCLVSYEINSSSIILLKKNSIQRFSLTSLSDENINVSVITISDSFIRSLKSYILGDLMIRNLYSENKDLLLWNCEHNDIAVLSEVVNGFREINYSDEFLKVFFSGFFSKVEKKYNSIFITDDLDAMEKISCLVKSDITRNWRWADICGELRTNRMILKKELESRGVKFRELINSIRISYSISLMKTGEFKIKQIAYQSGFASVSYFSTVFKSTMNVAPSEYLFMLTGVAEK

[2] = target: T1, TCP pilus virulence regulatory protein (Vibrio cholerae serotype O1 (strain ATCC 39541 / Classical Ogawa 395 /O395)); assay: Inhibition of Vibrio cholerae wild type ToxT N-terminal domain dimerization expressed in Escherichia coli assessed as beta-galatosidase reporter gene expression at 10 uM by bacterial two-hybrid system
In short: (§1)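 Bacterial two-hybrid: identical toxT N-terminal segments fused to Zif (pACTrAp-Zif) and ω (pBRGpω) and co-transformed into E. coli KDZif1ZΔtolC. Cultures grown overnight with or without 10 μM IPTG and virstatin (10–50 μM), then subcultured into the same conditions. lacZ reporter activity measured by β-galactosidase assay in triplicate; a representative experiment is reported.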

[3] = target: T1, TCP pilus virulence regulatory protein (Vibrio cholerae serotype O1 (strain ATCC 39541 / Classical Ogawa 395 /O395)); assay: Inhibition of maltose binding protein-fused Vibrio cholerae ToxT monomer by gel filtration method
[4] = target: T1, TCP pilus virulence regulatory protein (Vibrio cholerae serotype O1 (strain ATCC 39541 / Classical Ogawa 395 /O395)); assay: Inhibition of ToxT-mediated transcriptional activation of ctxAB promoter in Vibrio cholerae O395deltalacZ assessed as beta-galactosidase expression at 100 uM relative to control; parameters: scale not given: the % may be the effect or the level left
[5] = target: T1, TCP pilus virulence regulatory protein (Vibrio cholerae serotype O1 (strain ATCC 39541 / Classical Ogawa 395 /O395)); assay: Inhibition of ToxT-mediated transcriptional activation of tagA promoter in Vibrio cholerae O395deltalacZ assessed as beta-galactosidase expression at 100 uM relative to control; parameters: scale not given: the % may be the effect or the level left
[6] = target: T1, TCP pilus virulence regulatory protein (Vibrio cholerae serotype O1 (strain ATCC 39541 / Classical Ogawa 395 /O395)); assay: Inhibition of ToxT-mediated transcriptional activation of acfA promoter in Vibrio cholerae O395deltalacZ assessed as beta-galactosidase expression at 100 uM relative to control; parameters: scale not given: the % may be the effect or the level left
[7] = target: T1, TCP pilus virulence regulatory protein (Vibrio cholerae serotype O1 (strain ATCC 39541 / Classical Ogawa 395 /O395)); assay: Inhibition of ToxT-mediated transcriptional activation of aldA promoter in Vibrio cholerae O395deltalacZ assessed as beta-galactosidase expression at 100 uM relative to control; parameters: scale not given: the % may be the effect or the level left
Vibrio cholerae [8] = assay: Inhibition of maltose binding protein-fused Vibrio cholerae ToxT L113P mutant monomer by gel filtration method
[9] = target: T1, TCP pilus virulence regulatory protein (Vibrio cholerae serotype O1 (strain ATCC 39541 / Classical Ogawa 395 /O395)); assay: Inhibition of Vibrio cholerae wild type ToxT N-terminal domain dimerization expressed in Escherichia coli assessed as beta-galatosidase reporter gene expression at 35 uM by bacterial two-hybrid system; in short: as §1
Vibrio cholerae [10] = assay: Inhibition of Vibrio cholerae ToxT L113P mutant N-terminal domain dimerization expressed in Escherichia coli assessed as beta-galatosidase reporter gene expression at 10 uM by bacterial two-hybrid system; in short: as §1
[11] = target: T1, TCP pilus virulence regulatory protein (Vibrio cholerae serotype O1 (strain ATCC 39541 / Classical Ogawa 395 /O395)); assay: Inhibition of ToxT-mediated transcriptional activation of acfD promoter in Vibrio cholerae O395deltalacZ assessed as beta-galactosidase expression at 100 uM relative to control; parameters: scale not given: the % may be the effect or the level left
[12] = target: T1, TCP pilus virulence regulatory protein (Vibrio cholerae serotype O1 (strain ATCC 39541 / Classical Ogawa 395 /O395)); assay: Inhibition of ToxT-mediated transcriptional activation of tcpA promoter in Vibrio cholerae O395deltalacZ assessed as beta-galactosidase expression at 100 uM relative to control; parameters: scale not given: the % may be the effect or the level left
[13] = target: T1, TCP pilus virulence regulatory protein (Vibrio cholerae serotype O1 (strain ATCC 39541 / Classical Ogawa 395 /O395)); assay: Inhibition of Vibrio cholerae wild type ToxT N-terminal domain dimerization expressed in Escherichia coli assessed as beta-galatosidase reporter gene expression at 20 uM by bacterial two-hybrid system; in short: as §1
[14] = target: T1, TCP pilus virulence regulatory protein (Vibrio cholerae serotype O1 (strain ATCC 39541 / Classical Ogawa 395 /O395)); assay: Inhibition of Vibrio cholerae wild type ToxT N-terminal domain dimerization expressed in Escherichia coli assessed as beta-galatosidase reporter gene expression at 50 uM by bacterial two-hybrid system; in short: as §1
[15] = target: T1, TCP pilus virulence regulatory protein (Vibrio cholerae serotype O1 (strain ATCC 39541 / Classical Ogawa 395 /O395)); assay: Inhibition of ToxT-mediated transcriptional activation of tcpI promoter in Vibrio cholerae O395deltalacZ assessed as beta-galactosidase expression at 100 uM relative to control; parameters: scale not given: the % may be the effect or the level left

## O=C(O)CN1C(=O)c2cccc3cccc(c23)C1=O
[1]
  Activity: Active

## O=C(O)CCCN1C(=O)c2cccc3cccc(c23)C1=O
[2]
  Activity: Active
[3]
  Activity: Active
[4]
  Activity: 3%
[5]
  Activity: 3%
[6]
  Activity: 15%
[7]
  Activity: 15%
Vibrio cholerae [8]
  Activity: inactive
[1]
  Activity: Active
[9]
  Activity: Active
Vibrio cholerae [10]
  Activity: inactive
[11]
  Activity: 3%
[12]
  Activity: 3%
[13]
  Activity: Active
[14]
  Activity: Active
[15]
  Activity: 15%

## O=C(O)CCN1C(=O)c2cccc3cccc(c23)C1=O
[1]
  Activity: Active

## COC(=O)CCCN1C(=O)c2cccc3cccc(c23)C1=O
[1]
  Activity: Active

## O=C(O)C1CCCC(N2C(=O)c3cccc4cccc(c34)C2=O)C1 (centres undefined)
[1]
  Activity: Active
